Measurements published in ChEMBL document CHEMBL4371014, “Novel Allosteric Ligands of γ-Aminobutyric Acid Transporter 1 (GAT1) by MS Based Screening of Pseudostatic Hydrazone Libraries” (J Med Chem, 2018).
Calls of active or inactive are those of the source. The calls are words filed in the database; no cut-off is given here.

Key:
[1] = biological target: T1, GABA transporter 4 (Mus musculus) (UniProt P31650); test: Inhibition of mouse GAT4 expressed in HEK293 cells assessed as reduction in [3H]GABA uptake at 100 uM preincubated for 25 mins followed by [3H]GABA addition and measured after 4 mins by liquid scintillation counting method relative to control; type: cell-based
T1 sequence (whole entry): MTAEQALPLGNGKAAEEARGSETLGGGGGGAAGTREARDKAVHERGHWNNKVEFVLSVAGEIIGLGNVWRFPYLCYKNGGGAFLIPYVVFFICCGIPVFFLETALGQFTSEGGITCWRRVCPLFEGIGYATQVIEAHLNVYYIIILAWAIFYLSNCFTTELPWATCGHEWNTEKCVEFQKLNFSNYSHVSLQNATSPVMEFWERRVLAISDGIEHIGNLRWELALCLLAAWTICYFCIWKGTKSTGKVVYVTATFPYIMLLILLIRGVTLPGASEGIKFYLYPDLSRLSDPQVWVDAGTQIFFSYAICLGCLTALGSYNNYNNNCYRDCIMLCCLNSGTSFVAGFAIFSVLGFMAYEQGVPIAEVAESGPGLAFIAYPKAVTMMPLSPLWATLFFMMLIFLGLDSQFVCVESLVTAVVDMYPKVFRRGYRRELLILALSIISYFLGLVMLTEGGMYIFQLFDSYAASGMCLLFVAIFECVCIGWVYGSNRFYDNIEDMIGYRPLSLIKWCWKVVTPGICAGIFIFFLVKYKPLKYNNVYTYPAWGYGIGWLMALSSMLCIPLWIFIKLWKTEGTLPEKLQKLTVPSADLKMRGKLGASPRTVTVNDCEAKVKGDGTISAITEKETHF

[2] = biological target: Sodium- and chloride-dependent GABA transporter 1 (Homo sapiens) (UniProt P30531); test: Inhibition of human GAT1 expressed in HEK293 cells assessed as reduction in [3H]GABA uptake preincubated for 25 mins followed by [3H]GABA addition and measured after 4 mins by liquid scintillation counting method; type: cell-based
Sequence of Sodium- and chloride-dependent GABA transporter 1 (Homo sapiens) (P30531 whole entry, looked up): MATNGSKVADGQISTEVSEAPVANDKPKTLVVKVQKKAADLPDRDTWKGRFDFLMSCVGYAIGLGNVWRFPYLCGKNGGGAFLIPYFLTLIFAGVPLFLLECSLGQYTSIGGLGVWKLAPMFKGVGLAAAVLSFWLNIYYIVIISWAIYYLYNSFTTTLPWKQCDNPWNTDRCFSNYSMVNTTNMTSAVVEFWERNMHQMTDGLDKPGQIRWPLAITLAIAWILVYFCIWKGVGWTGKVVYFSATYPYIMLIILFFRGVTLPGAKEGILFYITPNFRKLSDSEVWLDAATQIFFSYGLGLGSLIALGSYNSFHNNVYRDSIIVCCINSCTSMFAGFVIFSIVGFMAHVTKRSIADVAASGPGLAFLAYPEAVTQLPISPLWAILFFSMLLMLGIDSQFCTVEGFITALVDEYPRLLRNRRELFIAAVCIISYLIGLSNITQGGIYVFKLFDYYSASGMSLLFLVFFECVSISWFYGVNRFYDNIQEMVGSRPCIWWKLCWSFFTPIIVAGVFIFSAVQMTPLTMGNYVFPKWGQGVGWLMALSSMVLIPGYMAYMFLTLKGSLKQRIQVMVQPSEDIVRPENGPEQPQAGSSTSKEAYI

[3] = system: Slc6a13 GABA transporter mGAT3 (Mus musculus); test: Inhibition of mouse GAT3 expressed in HEK293 cells assessed as reduction in [3H]GABA uptake at 100 uM preincubated for 25 mins followed by [3H]GABA addition and measured after 4 mins by liquid scintillation counting method relative to control
[4] = biological target: Sodium- and chloride-dependent GABA transporter 1 (Mus musculus) (UniProt P31648); test: Inhibition of NO711 binding to mouse GAT1 expressed in HEK293 cell membranes assessed as residual binding at 1 uM preincubated for 4 hrs followed by NO711 addition and measured after 40 mins by LC-ESI-MS/MS analysis relative to control
Outline: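 Single hydrazones formed in situ in the presence of mouse GAT1 from one aldehyde (1.0 µM) and hydrazine (200 µM). Formation ran 4 h, then NO711 MS marker was added for 40 min. Specifically bound NO711 was freed from the target and quantified by LC-ESI-MS/MS. Results are % remaining specific binding, means±SD of four replicates.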

[5] = system: Betaine/GABA transporter BGT1 (Mus musculus); test: Inhibition of mouse GAT2 expressed in HEK293 cells assessed as reduction in [3H]GABA uptake at 100 uM preincubated for 25 mins followed by [3H]GABA addition and measured after 10 mins by liquid scintillation counting method relative to control
[6] = biological target: Sodium- and chloride-dependent GABA transporter 1 (Homo sapiens) (UniProt P30531); details: 100 nM
[7] = biological target: Sodium- and chloride-dependent GABA transporter 1 (Homo sapiens) (UniProt P30531); details: 1 uM
[8] = biological target: Sodium- and chloride-dependent GABA transporter 1 (Homo sapiens) (UniProt P30531); test: (§1) Non-competitive inhibition of human GAT1 expressed in COS cells assessed as reduction in [2H6]GABA uptake by measuring [2H6]GABA Bmax at 1 uM preincubated for 25 mins followed by [2H6]GABA addition and measured after 4 mins […] (reference value: 79.5 +/- 5 pmol/mg); type: cell-based
[9] = biological target: Sodium- and chloride-dependent GABA transporter 1 (Homo sapiens) (UniProt P30531); test: as §1, with “at 10” for “at 1”; type: cell-based
[10] = biological target: Sodium- and chloride-dependent GABA transporter 1 (Mus musculus) (UniProt P31648); test: Inhibition of mouse GAT1 expressed in HEK293 cells assessed as reduction in [3H]GABA uptake at 100 uM preincubated for 25 mins followed by [3H]GABA addition and measured after 4 mins by liquid scintillation counting method relative to control; type: cell-based

inhibition [1] [%]	inhibition [2]	inhibition [3] [%]	Activity [4] [%]	inhibition [5] [%]	Bmax [6] [pmol/mg]	Bmax [7] [pmol/mg]	Bmax [8] [pmol/mg]	Bmax [9] [pmol/mg]	inhibition [10] [%]	Structure (SMILES)
57	Active	57	38	91						O=C(O)[C@H]1CNC[C@@H](CN/N=C/c2ccc(-c3cc(C(F)(F)F)ccc3Cl)o2)C1 (racemic)
	Active				79.9	81				Cc1ccsc1C(=CCCN1CCC[C@@H](C(=O)O)C1)c1sccc1C
79	Active	65	32	84			57.1	38.9	50	O=C(O)[C@H]1CNC[C@@H](CN/N=C/c2ccc(-c3cc(C(F)(F)F)cc(C(F)(F)F)c3)o2)C1 (racemic)
53	Active	59	40	65						O=C(O)[C@H]1CNC[C@@H](CN/N=C/c2ccc(-c3ccc(C(F)(F)F)cc3Cl)o2)C1 (racemic)
	Active		16	64			48.4	28.3		O=C(O)[C@H]1CNC[C@@H](CN/N=C/c2ccc(-c3cccc4ccccc34)o2)C1 (racemic)
